Experiments:
HeLa [1] = experiment: Photocytotoxicity against human HeLa cells after 24 hrs by MTT assay in presence of 10 J/cm2 laser; format: functional; settings: light or radiation study, read-out: LD50 (the source's name)
Outline: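 HeLa cells (5000/well) grown 24 h, then incubated 24 h with bacteriochlorin at 0.001–10 μM in complete RPMI with 10% serum (DMSO ≤0.2%). Medium replaced, then 10 J/cm2 of 732 nm laser light given (780 nm LED, 50 mW/cm2, for one compound). MTT (4 h, 562 nm) 24 h later. Survival is relative to untreated controls. LD50 in nM. Experiments done in triplicate.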

HeLa [2] = experiment: Cellular uptake in human HeLa cells measured per mg of protein at 20.5 uM after 24 hrs by fluorescence measurements; format: ADME, cell-based
Outline: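 HeLa in RPMI with 10% heat-inactivated FBS, 5000 cells/well, grown 24 h, then given bacteriochlorin in complete medium (DMSO ≤0.2%) for 24 h. Cells were rinsed with warm PBS and lysed in SOLVABLE, 37 °C, 2 h. Fluorescence was read at ex 402/em 730 nm against per-compound calibration curves and normalized to BCA protein, giving nmol per mg protein. Three repeats.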

[3] = Octanol-water partition coefficient, log P by stir-flask method; format: physicochemical
Outline: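 About 2 mL octanol and 2 mL water were pre-stirred 3 h at room temperature. Under 0.5 mg bacteriochlorin was added and stirred 24 h at 100–200 rpm, then the phases settled for 30 min. An aliquot of each phase was diluted in DMSO and the Qy(0,0) absorbance ratio (octanol/water) was taken. A phase with no detectable compound was set at A=0.001 as a bound.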

HeLa [4] = experiment: Cellular uptake in human HeLa cells assessed as localization to endoplasmic reticulum at 1 uM after 24 hrs by confocal fluorescence microscopy; format: ADME, cell-based
Outline: (§1)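 HeLa plated in 35 mm dishes, attached overnight, then given 1 μM bacteriochlorin in complete medium for 24 h. After a PBS wash, cells got 5 μg/mL LysoTracker green DND-26, MitoTracker green FM or ER-Tracker green for 30 min at 37 °C, then were washed again. Confocal imaging used 488 nm excitation, 515 ± 10 nm (tracker) or >580 nm (bacteriochlorin) emission, and a 63× water objective.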

HeLa [5] = experiment: Cellular uptake in human HeLa cells assessed as localization to lysosomes at 1 uM after 24 hrs by confocal fluorescence microscopy; format: ADME, cell-based; outline: as §1
HeLa [6] = experiment: Cellular uptake in human HeLa cells assessed as localization to mitochondria at 1 uM after 24 hrs by confocal fluorescence microscopy; format: ADME, cell-based; outline: as §1

Row | SMILES | CC50 (HeLa [1]) [nM] | Drug uptake (HeLa [2]) [nmol/mg] | logP ([3]; read-out: logP) | Drug uptake (HeLa [4]) | Drug uptake (HeLa [5]) | Drug uptake (HeLa [6]) | logP [3]
1 | CC1(C)Cc2cc3[nH]c(cc4nc(cc5[nH]c(cc1n2)cc5C#CC[N+](C)(C)C)CC4(C)C)cc3C#CC[N+](C)(C)C.[Cl-].[Cl-] | 2000 | 8.2 | 0.9 |  |  |  | 
2 | CC1(C)Cc2cc3[nH]c(cc4nc(cc5[nH]c(cc1n2)cc5CN(CCO)CCO)CC4(C)C)cc3CN(CCO)CCO | 100 | 8.2 | 2.3 | Active | Active |  | 
3 | CC1(C)Cc2cc3[nH]c(cc4nc(cc5[nH]c(cc1n2)cc5-c1cc(OCCO)cc(OCCO)c1)CC4(C)C)cc3-c1cc(OCCO)cc(OCCO)c1 | 15 | 10.4 | ≥ 2.2 |  |  |  | 
4 | CC1(C)Cc2cc3[nH]c(cc4nc(cc5[nH]c(cc1n2)cc5C(=O)N(CCN)CCN)CC4(C)C)cc3C(=O)N(CCN)CCN | 800 | 1.8 | -1.4 |  |  |  | 
5 | COCCN(CCOC)C(=O)c1cc2cc3nc(cc4[nH]c(cc5nc(cc1[nH]2)CC5(C)C)cc4C(=O)N(CCOC)CCOC)CC3(C)C | 60 | 15 | ≥ 1.9 |  |  |  | 
6 | CC1(C)Cc2cc3[nH]c(cc4nc(cc5[nH]c(cc1n2)cc5-c1cc(O)cc(O)c1)CC4(C)C)cc3-c1cc(O)cc(O)c1 | 80 | 13.5 | ≥ 2.5 | Active |  | Active | 
7 | COCCOCCOCCOCCNCc1cc(CNCCOCCOCCOCCOC)cc(-c2c3nc(cc4[nH]c(cc4-c4ccc(C)cc4)c(OC)c4nc(cc5[nH]c2cc5-c2ccc(C)cc2)C(C)(C)C4)C(C)(C)C3)c1 | 500 | 3.9 | ≥ 2.2 |  |  |  | 
8 | CC1(C)Cc2cc3[nH]c(cc4nc(cc5[nH]c(cc1n2)cc5C(=O)/C=C/c1cc(O)cc(O)c1)CC4(C)C)cc3C(=O)/C=C/c1cc(O)cc(O)c1 | 200 | 1.8 | ≥ 1.8 |  |  |  | 
9 | CC1(C)Cc2cc3[nH]c(cc4nc(cc5[nH]c(cc1n2)cc5C(=O)N1CC[N+](C)(C)CC1)CC4(C)C)cc3C(=O)N1CC[N+](C)(C)CC1.[Cl-].[Cl-] | 800 | 1.8 |  |  |  |  | -1
10 | CC1(C)Cc2cc3[nH]c(cc4nc(cc5[nH]c(cc1n2)cc5C(=O)NCCN)CC4(C)C)cc3C(=O)NCCN | 3000 | 7.7 | -0.5 |  | Active |  | 
11 | COCCC(CCOC)c1cc2cc3nc(cc4[nH]c(cc5nc(cc1[nH]2)CC5(C)C)cc4C(CCOC)CCOC)CC3(C)C |  | 11.7 | ≥ 2.5 |  |  |  | 
12 | CC1(C)Cc2cc3[nH]c(cc4nc(cc5[nH]c(cc1n2)cc5C(=O)O)CC4(C)C)cc3C(=O)O | 4000 | 0.72 | 1.4 |  |  |  | 

— ChEMBL document CHEMBL1157821, “In vitro photodynamic therapy and quantitative structure-activity relationship studies with stable synthetic near-infrared-absorbing bacteriochlorin photosensitizers” (J Med Chem, 2010)
